Assay results taken from publication PMC4437465 (Molecular microbiology, 2014).
Like-named read-outs stand apart in the source and are kept apart here. One block for each compound: values may come before it.

Tests used:
[1] = target: T1, EUR_01830 (Agathobacter rectalis, UniProt A0ABF7PGY2); assay: isothermal titration calorimetry; format: binding; conditions: 20 mM HEPES, 100 mM NaCl pH 7.0, 25 °C; isotherm not fitted
T1 sequence (A0ABF7PGY2 24-422): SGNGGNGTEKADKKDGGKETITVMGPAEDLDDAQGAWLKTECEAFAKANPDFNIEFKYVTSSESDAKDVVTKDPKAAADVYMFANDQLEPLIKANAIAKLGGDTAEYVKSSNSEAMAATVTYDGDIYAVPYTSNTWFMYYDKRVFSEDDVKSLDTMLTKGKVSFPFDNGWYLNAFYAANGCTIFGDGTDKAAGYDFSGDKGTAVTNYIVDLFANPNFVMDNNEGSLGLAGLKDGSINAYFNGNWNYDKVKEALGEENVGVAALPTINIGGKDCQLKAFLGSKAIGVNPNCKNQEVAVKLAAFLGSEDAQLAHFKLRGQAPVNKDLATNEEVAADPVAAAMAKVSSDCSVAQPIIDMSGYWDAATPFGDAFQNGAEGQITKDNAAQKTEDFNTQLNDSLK

[2] = target: T1, EUR_01830; assay: isothermal titration calorimetry; format: binding; conditions: 20 mM HEPES, 100 mM NaCl pH 7.0, 25 °C
[3] = target: T2, EUR_01240 (Agathobacter rectalis, UniProt D6E1S8); assay: isothermal titration calorimetry; format: binding; conditions: read-out: EUR_01240 / Kd; 20 mM HEPES, 100 mM NaCl pH 7.0, 25 °C
T2 sequence (D6E1S8 23-427): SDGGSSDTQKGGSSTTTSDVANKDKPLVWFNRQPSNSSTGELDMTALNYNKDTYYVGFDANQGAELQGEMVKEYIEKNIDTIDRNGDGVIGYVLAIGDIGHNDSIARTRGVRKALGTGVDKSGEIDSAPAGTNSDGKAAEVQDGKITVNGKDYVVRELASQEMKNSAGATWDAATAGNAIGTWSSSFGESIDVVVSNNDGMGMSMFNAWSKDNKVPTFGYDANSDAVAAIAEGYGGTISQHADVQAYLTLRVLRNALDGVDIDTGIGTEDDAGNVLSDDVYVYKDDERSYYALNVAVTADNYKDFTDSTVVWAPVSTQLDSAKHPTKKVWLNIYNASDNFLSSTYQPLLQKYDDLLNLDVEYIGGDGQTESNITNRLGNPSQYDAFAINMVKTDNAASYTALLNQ
Outline: (§1)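 Runs used a low-volume NanoITC at 25 °C. Protein (30–150 μM) was dialysed against 20 mM HEPES, 100 mM NaCl pH 7.0 and loaded in the sample cell, with water in the reference cell. Oligosaccharides (0.5–5 mM) were prepared in dialysis buffer and delivered as a small first injection plus 27 further injections. Stirring was at 350 rpm. Heat of reaction was recorded and fitted for Kd.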

[4] = target: T3, EUR_21100 (Agathobacter rectalis, UniProt A0ABF7PGZ5); assay: thin layer chromatography of products; format: biochemical; conditions: 25 mM HEPES pH 6.5, 150 mM NaCl, 37 °C
T3 sequence (A0ABF7PGZ5 45-1329): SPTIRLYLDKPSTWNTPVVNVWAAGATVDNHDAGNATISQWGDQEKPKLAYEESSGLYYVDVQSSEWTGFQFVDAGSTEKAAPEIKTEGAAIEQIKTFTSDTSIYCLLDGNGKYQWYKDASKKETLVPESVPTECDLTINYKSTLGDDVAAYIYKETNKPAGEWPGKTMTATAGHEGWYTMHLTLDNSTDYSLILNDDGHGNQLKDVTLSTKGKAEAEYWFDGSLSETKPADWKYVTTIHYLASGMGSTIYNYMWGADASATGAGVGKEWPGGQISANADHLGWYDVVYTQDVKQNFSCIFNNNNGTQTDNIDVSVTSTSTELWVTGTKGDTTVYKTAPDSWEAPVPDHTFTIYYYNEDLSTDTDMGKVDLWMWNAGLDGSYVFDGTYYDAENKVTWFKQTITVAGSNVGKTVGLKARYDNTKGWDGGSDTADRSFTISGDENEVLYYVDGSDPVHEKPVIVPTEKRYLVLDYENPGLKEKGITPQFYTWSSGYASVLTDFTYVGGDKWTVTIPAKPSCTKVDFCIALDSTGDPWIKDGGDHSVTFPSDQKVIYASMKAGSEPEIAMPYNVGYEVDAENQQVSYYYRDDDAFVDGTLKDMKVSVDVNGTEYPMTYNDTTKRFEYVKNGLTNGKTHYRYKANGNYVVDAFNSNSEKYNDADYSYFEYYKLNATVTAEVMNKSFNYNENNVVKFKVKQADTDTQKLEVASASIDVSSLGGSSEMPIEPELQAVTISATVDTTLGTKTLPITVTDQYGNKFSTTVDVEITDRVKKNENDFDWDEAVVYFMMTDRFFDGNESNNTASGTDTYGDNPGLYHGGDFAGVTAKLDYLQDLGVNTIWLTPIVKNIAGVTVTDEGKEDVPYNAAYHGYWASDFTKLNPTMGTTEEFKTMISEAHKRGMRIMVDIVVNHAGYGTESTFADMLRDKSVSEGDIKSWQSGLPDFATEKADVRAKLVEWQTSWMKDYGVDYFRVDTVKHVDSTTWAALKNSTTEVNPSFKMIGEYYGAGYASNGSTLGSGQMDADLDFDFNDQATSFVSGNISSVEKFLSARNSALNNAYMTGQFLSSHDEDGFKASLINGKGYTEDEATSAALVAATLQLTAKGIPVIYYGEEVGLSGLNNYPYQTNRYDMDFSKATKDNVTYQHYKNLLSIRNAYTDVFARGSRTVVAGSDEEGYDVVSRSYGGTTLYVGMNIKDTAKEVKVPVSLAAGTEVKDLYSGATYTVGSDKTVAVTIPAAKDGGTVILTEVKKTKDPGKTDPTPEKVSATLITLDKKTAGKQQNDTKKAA

[5] = target: EUR_31480; assay: isothermal titration calorimetry; format: binding, Agathobacter rectalis; conditions: read-out: EUR_31480 / Kd; 20 mM HEPES, 100 mM NaCl pH 7.0, 25 °C
Outline: as §1

[6] = target: T1, EUR_01830; assay: isothermal titration calorimetry; format: binding; conditions: read-out: EUR_01830 / Kd; 20 mM HEPES, 100 mM NaCl pH 7.0, 25 °C
[7] = target: T4, EUR_21010 (Agathobacter rectalis, UniProt C4ZGN9); assay: isothermal titration calorimetry; format: binding; conditions: 20 mM HEPES, 100 mM NaCl pH 7.0, 25 °C
T4 sequence (C4ZGN9 26-464): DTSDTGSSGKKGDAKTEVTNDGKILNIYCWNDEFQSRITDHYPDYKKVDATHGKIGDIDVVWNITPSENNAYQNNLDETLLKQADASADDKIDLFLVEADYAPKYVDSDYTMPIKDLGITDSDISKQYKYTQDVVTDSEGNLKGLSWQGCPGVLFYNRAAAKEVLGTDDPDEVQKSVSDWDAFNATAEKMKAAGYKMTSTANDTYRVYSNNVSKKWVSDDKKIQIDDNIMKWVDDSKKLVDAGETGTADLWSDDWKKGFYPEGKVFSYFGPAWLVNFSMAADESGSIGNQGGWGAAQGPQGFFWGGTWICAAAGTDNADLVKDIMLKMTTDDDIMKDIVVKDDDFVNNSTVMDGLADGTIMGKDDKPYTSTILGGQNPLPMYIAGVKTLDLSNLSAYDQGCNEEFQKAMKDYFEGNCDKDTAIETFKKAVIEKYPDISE

Compound: OC[C@H]1O[C@H](OC[C@H]2O[C@H](O[C@H]3[C@H](O)[C@@H](O)[C@@H](O[C@H]4[C@H](O)[C@@H](O)[C@@H](OC[C@H]5O[C@H](O[C@H]6[C@H](O)[C@@H](O)[C@@H](O[C@H]7[C@H](O)[C@@H](O)C(O)O[C@@H]7CO)O[C@@H]6CO)[C@H](O)[C@@H](O)[C@@H]5O)O[C@@H]4CO)O[C@@H]3CO)[C@H](O)[C@@H](O)[C@@H]2O)[C@H](O)[C@@H](O)[C@@H]1O (stereo partly shown) [GMM]
isothermal titration calorimetry [1]: We obtained an isotherm with GMM, but these data could not be fit well enough

Compound: OC[C@H]1O[C@H](OC[C@H]2O[C@H](O[C@H]3[C@H](O)[C@@H](O)[C@@H](O[C@H]4[C@H](O)[C@@H](O)C(O)O[C@@H]4CO)O[C@@H]3CO)[C@H](O)[C@@H](O)[C@@H]2O)[C@H](O)[C@@H](O)[C@@H]1O (stereo partly shown) [GM]
Kd ([2]; read-out: EUR_01830 / Kd): 9.08 ± 0.618 µM

Kd [3]: 0.415 ± 0.0202 µM
Compound: OC[C@H]1OC(O)[C@H](O)[C@@H](O)[C@H]1O (stereo partly shown) [Galactose]

Kd [3]: 1.9 ± 0.46 µM
Compound: OC[C@H]1OC(O)[C@H](O)[C@@H](O)[C@@H]1O (stereo partly shown) [Glucose]

Compound: OC[C@H]1O[C@H](O[C@H]2[C@H](O)[C@@H](O)[C@@H](O[C@H]3[C@H](O)[C@@H](O)[C@@H](O[C@H]4[C@H](O)[C@@H](O)[C@@H](O[C@H]5[C@H](O)[C@@H](O)[C@@H](O[C@H]6[C@H](O)[C@@H](O)[C@@H](O[C@H]7[C@H](O)[C@@H](O)C(O)O[C@@H]7CO)O[C@@H]6CO)O[C@@H]5CO)O[C@@H]4CO)O[C@@H]3CO)O[C@@H]2CO)[C@H](O)[C@@H](O)[C@@H]1O (stereo partly shown) [Maltoheptaose]
Kd ([2]; read-out: EUR_01830 / Kd): 0.288 ± 0.0059 µM
thin layer chromatography of products [4]: can hydrolyze longer maltooligosaccharides such as maltohexaose and maltoheptaose

Compound: OC[C@H]1O[C@H](O[C@H]2[C@H](O)[C@@H](O)[C@@H](O[C@H]3[C@H](O)[C@@H](O)[C@@H](O[C@H]4[C@H](O)[C@@H](O)[C@@H](O[C@H]5[C@H](O)[C@@H](O)[C@@H](O[C@H]6[C@H](O)[C@@H](O)C(O)O[C@@H]6CO)O[C@@H]5CO)O[C@@H]4CO)O[C@@H]3CO)O[C@@H]2CO)[C@H](O)[C@@H](O)[C@@H]1O (stereo partly shown) [Maltohexaose]
Kd ([2]; read-out: EUR_01830 / Kd): 0.16 ± 0.006 µM

Compound: OC[C@H]1O[C@H](O[C@H]2[C@H](O)[C@@H](O)[C@@H](O[C@H]3[C@H](O)[C@@H](O)[C@@H](O[C@H]4[C@H](O)[C@@H](O)[C@@H](O[C@H]5[C@H](O)[C@@H](O)C(O)O[C@@H]5CO)O[C@@H]4CO)O[C@@H]3CO)O[C@@H]2CO)[C@H](O)[C@@H](O)[C@@H]1O (stereo partly shown) [Maltopentaose]
Kd ([2]; read-out: EUR_01830 / Kd): 0.194 ± 0.0348 µM

Kd [5]: 0.563 ± 0.0664 µM
Compound: OC[C@H]1O[C@H](O[C@H]2[C@H](O)[C@@H](O)C(O)O[C@@H]2CO)[C@H](O)[C@@H](O)[C@@H]1O (stereo partly shown) [Maltose]

Compound: OC[C@H]1O[C@H](O[C@H]2[C@H](O)[C@@H](O)[C@@H](O[C@H]3[C@H](O)[C@@H](O)[C@@H](O[C@H]4[C@H](O)[C@@H](O)C(O)O[C@@H]4CO)O[C@@H]3CO)O[C@@H]2CO)[C@H](O)[C@@H](O)[C@@H]1O (stereo partly shown) [Maltotetraose]
Kd ([2]; read-out: EUR_01830 / Kd): 0.112 ± 0.0198 µM
Kd [5]: 1.67 ± 0.199 µM

Compound: OC[C@H]1O[C@H](O[C@H]2[C@H](O)[C@@H](O)[C@@H](O[C@H]3[C@H](O)[C@@H](O)C(O)O[C@@H]3CO)O[C@@H]2CO)[C@H](O)[C@@H](O)[C@@H]1O (stereo partly shown) [Maltotriose]
Kd [5]: 0.355 ± 0.0004 µM
Kd [6]: 0.55 ± 0.014 µM

Kd [7]: 0.542 µM
Compound: OC[C@H]1O[C@@H](O[C@H]2[C@H](O)[C@@H](O)C(O)O[C@@H]2CO)[C@H](O)[C@@H](O)[C@@H]1O (stereo partly shown) [cellobiose]

Kd [7]: 3.01 µM
Compound: OC[C@H]1O[C@@H](O[C@H]2[C@H](O)[C@@H](O)[C@H](O[C@H]3[C@H](O)[C@@H](O)[C@H](O[C@H]4[C@H](O)[C@@H](O)C(O)O[C@@H]4CO)O[C@@H]3CO)O[C@@H]2CO)[C@H](O)[C@@H](O)[C@@H]1O (stereo partly shown) [cellotetraose]

Compound: OC[C@H]1O[C@@H]2O[C@H]3[C@H](O)[C@@H](O)[C@@H](O[C@H]4[C@H](O)[C@@H](O)[C@@H](O[C@H]5[C@H](O)[C@@H](O)[C@@H](O[C@H]6[C@H](O)[C@@H](O)[C@@H](O[C@H]7[C@H](O)[C@@H](O)[C@@H](O[C@H]1[C@H](O)[C@H]2O)O[C@@H]7CO)O[C@@H]6CO)O[C@@H]5CO)O[C@@H]4CO)O[C@@H]3CO [α-cyclodextrin]
Kd [2]: 39 900 ± 2 430 nM
